Test results: ChEMBL document CHEMBL1177656, “Improved P2 phenylglycine-based hepatitis C virus NS3 protease inhibitors with alkenylic prime-side substituents” (Bioorg Med Chem, 2010)

Experiments:
[1] = Inhibition of HCV NS3 protease by FRET assay; parameters: species or system Hepacivirus hominis
Outline: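 Buffer was 50 mM HEPES pH 7.5, 10 mM DTT, 40% glycerol, 0.1% n-octyl-β-D-glucoside and 3.3% DMSO. Reaction was started with FRET substrate Ac-DED(Edans)EEAbu[COO]ASK(Dabcyl)-NH2. Ki was obtained by non-linear regression.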

[2] = target: NS3 protease (Hepacivirus C, UniProt C1KIQ2, D168V); experiment: Inhibition of HCV NS3 protease D168V mutant by FRET assay; parameters: species or system Hepacivirus hominis
Outline: (§1)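 Buffer was 50 mM HEPES pH 7.5, 10 mM DTT, 40% glycerol, 0.1% n-octyl-β-D-glucoside and 3.3% DMSO. Reaction started with the FRET substrate Ac-DED(Edans)EEAbu[COO]ASK(Dabcyl)-NH2. Ki derived by non-linear regression.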

[3] = tested on: Hepatitis C virus; experiment: Antiviral activity against HCV 1B […] by firefly luciferase reporter gene assay; type: functional, organism-based, Hepacivirus hominis; settings: genotype 1b, Huh-7
[4] = target: NS3 protease (Hepatitis C virus subtype 1b, UniProt Q0ZMF1, A156T); experiment: Inhibition of HCV NS3 protease A156T mutant by FRET assay; parameters: species or system Hepacivirus hominis; outline: as §1

Row | Ki [1] | Structure (SMILES) | Ki [2] | EC50 [3] | Ki [4]
1 | 330 nM | C=CCC1(S(=O)(=O)NC(=O)[C@H](CCC)NC(=O)[C@@H](NC(=O)[C@@H](NC(=O)OC(C)(C)C)C(C)(C)C)c2ccc(Oc3cc(-c4ccccc4)nc4cc(OC)ccc34)c(C=C)c2)CC1 |  |  | 
2 | 190 nM | C=CCC1(S(=O)(=O)NC(=O)[C@H](CCC)NC(=O)[C@H](NC(=O)[C@@H](NC(=O)OC(C)(C)C)C(C)(C)C)c2ccc(Oc3cc(-c4ccccc4)nc4cc(OC)ccc34)c(C=C)c2)CC1 |  |  | 
3 | 290 nM | C=Cc1cc([C@H](NC(=O)[C@@H](NC(=O)OC(C)(C)C)C(C)(C)C)C(=O)N[C@@H](CCC)C(=O)NS(=O)(=O)c2ccccc2)ccc1Oc1cc(-c2ccccc2)nc2cc(OC)ccc12 |  |  | 
4 | 130 nM | C=Cc1cc([C@@H](NC(=O)[C@@H](NC(=O)OC(C)(C)C)C(C)(C)C)C(=O)N[C@@H](CCC)C(=O)NS(=O)(=O)c2ccccc2)ccc1Oc1cc(-c2ccccc2)nc2cc(OC)ccc12 |  |  | 
5 | 140 nM | C=CCc1ccccc1S(=O)(=O)NC(=O)[C@H](CCC)NC(=O)[C@@H](NC(=O)[C@@H](NC(=O)OC(C)(C)C)C(C)(C)C)c1ccc(Oc2cc(-c3ccccc3)nc3cc(OC)ccc23)c(C=C)c1 |  | > 10000 nM | 
6 | 35 nM | C=CCc1ccccc1S(=O)(=O)NC(=O)[C@H](CCC)NC(=O)[C@H](NC(=O)[C@@H](NC(=O)OC(C)(C)C)C(C)(C)C)c1ccc(Oc2cc(-c3ccccc3)nc3cc(OC)ccc23)c(C=C)c1 |  | 3000 nM | 
7 | 300 nM | C=CCCCS(=O)(=O)NC(=O)[C@H](CCC)NC(=O)[C@@H]1C[C@@H](Oc2cc(-c3ccccc3)nc3cc(OC)ccc23)CN1C(=O)[C@@H](NC(=O)OC(C)(C)C)C(C)(C)C |  |  | 
8 | 230 nM | CCC[C@H](NC(=O)[C@@H](NC(=O)[C@@H](NC(=O)OC(C)(C)C)C(C)(C)C)c1ccc(Oc2cc(-c3ccccc3)nc3cc(OC)ccc23)cc1)C(=O)NS(=O)(=O)c1ccccc1 |  |  | 
9 |  | CC(C)(C)OC(=O)N[C@H]1CCCCC/C=C\C2C[C@@]2(C(=O)NS(=O)(=O)C2CC2)NC(=O)[C@@H]2C[C@@H](OC(=O)N3Cc4cccc(F)c4C3)CN2C1=O (single isomer, unassigned) [DANOPREVIR] |  | 2.1 nM | 
10 | 14 nM | CC(C)(C)NC(=O)N[C@H](C(=O)N1C[C@H]2[C@@H]([C@H]1C(=O)NC(CC1CCC1)C(=O)C(N)=O)C2(C)C)C(C)(C)C (some centres not stated) [BOCEPREVIR] |  |  | 
11 | 0.36 nM | COc1ccc2c(O[C@@H]3C[C@H]4C(=O)N[C@]5(C(=O)NS(=O)(=O)C6CC6)C[C@H]5/C=C\CCCCN(C)C(=O)[C@@H]4C3)cc(-c3nc(C(C)C)cs3)nc2c1C [SIMEPREVIR] |  |  | 
12 | 40 nM | CCC[C@H](NC(=O)[C@@H]1[C@H]2CCC[C@H]2CN1C(=O)[C@@H](NC(=O)[C@@H](NC(=O)c1cnccn1)C1CCCCC1)C(C)(C)C)C(=O)C(=O)NC1CC1 [TELAPREVIR] |  |  | 
13 | 0.06 nM | CC[C@@H]1C[C@]1(NC(=O)[C@@H]1C[C@@H]2CN1C(=O)[C@H](C(C)(C)C)NC(=O)OCC(C)(C)CCCCc1cccc3c1CN(C3)C(=O)O2)C(=O)NS(=O)(=O)C1CC1 [VANIPREVIR] |  | 5 nM | 

Row | Structure (SMILES) | Ki [1] | Ki [2] | EC50 [3] | Ki [4]
14 | C=CCCCS(=O)(=O)NC(=O)[C@H](CCC)NC(=O)[C@@H](NC(=O)[C@@H](NC(=O)OC(C)(C)C)C(C)(C)C)c1ccc(Oc2cc(-c3ccccc3)nc3cc(OC)ccc23)c(C=C)c1 | 63 nM | 140 nM | > 10000 nM | 180 nM
15 | C=CCCCS(=O)(=O)NC(=O)[C@H](CCC)NC(=O)[C@H](NC(=O)[C@@H](NC(=O)OC(C)(C)C)C(C)(C)C)c1ccc(Oc2cc(-c3ccccc3)nc3cc(OC)ccc23)c(C=C)c1 | 48 nM | 380 nM | 8900 nM | 86 nM
16 | C=CCCCCS(=O)(=O)NC(=O)[C@H](CCC)NC(=O)[C@@H](NC(=O)[C@@H](NC(=O)OC(C)(C)C)C(C)(C)C)c1ccc(Oc2cc(-c3ccccc3)nc3cc(OC)ccc23)c(C=C)c1 | 120 nM | 390 nM | > 10000 nM | 380 nM
17 | C=CCCCCS(=O)(=O)NC(=O)[C@H](CCC)NC(=O)[C@H](NC(=O)[C@@H](NC(=O)OC(C)(C)C)C(C)(C)C)c1ccc(Oc2cc(-c3ccccc3)nc3cc(OC)ccc23)c(C=C)c1 | 100 nM | 530 nM | 4700 nM | 270 nM
18 | C=Cc1cc([C@H](NC(=O)[C@@H](NC(=O)OC(C)(C)C)C(C)(C)C)C(=O)N[C@@H](CCC)C(=O)NS(=O)(=O)c2ccccc2C=C)ccc1Oc1cc(-c2ccccc2)nc2cc(OC)ccc12 | 120 nM | 450 nM | > 10000 nM | 250 nM
19 | C=Cc1cc([C@@H](NC(=O)[C@@H](NC(=O)OC(C)(C)C)C(C)(C)C)C(=O)N[C@@H](CCC)C(=O)NS(=O)(=O)c2ccccc2C=C)ccc1Oc1cc(-c2ccccc2)nc2cc(OC)ccc12 | 47 nM | 230 nM | 5400 nM | 180 nM
20 | COc1ccc2c(O[C@@H]3C[C@H]4C(=O)N[C@]5(C(=O)O)C[C@H]5/C=C\CCCCC[C@H](NC(=O)OC5CCCC5)C(=O)N4C3)cc(-c3csc(NC(C)C)n3)nc2c1 [CILUPREVIR] | 0.3 nM |  | 4 nM | 
